The subject of data set [1] is Plasmodium yoelii. Kind of data set: Antiplasmodial activity as reduced parasitaemia at day 4 against multi drug-resistant Plasmodium yoelii infected BALB/c mice (Mus musculus) at 50 mg/kg intraperitoneal dose 6 hrs post infection and daily for 3 days by Giemsa stain. In kind it is functional. Also noted: scale not given: the % may be the effect or the level left. The gist of the method:
(§1)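 BALB/c mice (22 ± 2 g), five per group, infected intraperitoneally on day 0 with 10^5 parasitized RBC of P. yoelii resistant to chloroquine, mefloquine and halofantrine. Dosing was intraperitoneal in groundnut oil (0.2 ml), starting 6 h after inoculation and given once daily on days 0–3. Parasitemia was read on Giemsa thin smears on day 4. Group means gave % suppression [(C−T)/C]×100 against vehicle controls; α-β-arteether served as the positive control.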

For data set [2], the system named is Plasmodium falciparum. Description: Induction of oxidative stress as increased hydroxyl radical formation after 48 hrs in chloroquine-sensitive Plasmodium falciparum NF54 by fast blue BB assay. In kind it is functional, organism-based. The gist of the method:
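Ring/early-trophozoite culture (2% parasitemia) was grown 48 h with compound plus 20 μl of 25% DMSO as ·OH trap, re-dosed at each daily medium change; a parasite-only control had neither. Isolated parasites were lysed in water, and methanesulfinic acid from the DMSO–·OH reaction was extracted for quantitation.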

Data set [3] relates to Plasmodium falciparum. Description: Antiplasmodial activity after 48 hrs against chloroquine-sensitive Plasmodium falciparum NF54 by [3H]hypoxanthine uptake. The data set is classed as functional, organism-based. The gist of the method: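 Ring-stage cultures were synchronized with 5% d-sorbitol. At 0.5 to 1% parasitemia they were grown in multiwell plates (200 μl/well) across a range of concentrations, with chloroquine as positive control. After 48 h, [3H]hypoxanthine (0.7 μCi/well) was added and culture continued 48 h. Parasites were washed in PBS, dissolved in 3 N NaOH (37°C, 6 h) and counted by β-counter. IC50 reported as mean ± SEM.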

A short description of data set [4]: Selectivity index ratio of IC50 for human MCF7 cells to IC50 for chloroquine-sensitive Plasmodium falciparum NF54. In kind it is functional. In outline: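 Selectivity index = MCF-7 MTT IC50 divided by P. falciparum NF-54 [3H]hypoxanthine-uptake IC50.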
Data set [5] concerns Plasmodium falciparum. Description: Antiplasmodial activity as increased heme accumulation after 48 hrs against chloroquine-sensitive Plasmodium falciparum NF54 at 10-100 uM by spectrophotometry. The data set is classed as functional, organism-based. The gist of the method: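 Cultures were exposed to a range of concentrations for 48 h, then pelleted and washed in PBS. Each pellet was solubilized in 1 ml concentrated formic acid. Heme was read at 398 nm (ε = 1.56 × 10^5 M−1 cm−1) and expressed as nmol/mg cell protein.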

In data set [6] the test system is MCF7. Description: Cytotoxicity against human MCF7 cells assessed as cell viability after 24 hrs by MTT assay. The following applies: MCF7, 24 h. The data set is classed as cell-based. A general note: Tetrazolium dyes change colour on reduction, which living cells bring about.
For data set [7], the target named is T1, Histidine-rich protein PFHRP-II (Plasmodium falciparum) (UniProt P05227).
T1 sequence (whole entry): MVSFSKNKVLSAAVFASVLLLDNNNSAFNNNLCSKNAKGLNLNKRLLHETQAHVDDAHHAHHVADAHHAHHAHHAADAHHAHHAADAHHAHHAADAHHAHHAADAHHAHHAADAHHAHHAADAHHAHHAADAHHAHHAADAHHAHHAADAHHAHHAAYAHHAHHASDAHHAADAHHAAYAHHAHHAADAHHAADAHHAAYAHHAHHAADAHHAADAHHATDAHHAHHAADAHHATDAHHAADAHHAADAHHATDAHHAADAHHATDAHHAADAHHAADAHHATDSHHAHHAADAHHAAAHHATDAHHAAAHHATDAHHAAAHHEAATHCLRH
Kind of data set: Inhibition of hemozoin formation after 48 hrs against chloroquine-sensitive Plasmodium falciparum NF54 at 10 to 100 uM by spectrophotometry. The data set is classed as functional. In outline: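 Ring-synchronized culture (5% parasitemia, sorbitol) was treated 48 h across a concentration range. Parasites were saponin-isolated and sonicated, and the pellet washed in 2% SDS. It was digested with proteinase K (2 μg/ml, 37°C overnight), treated with 6 M urea for 3 h, and washed in SDS. Hemozoin was dissolved in 20 mM NaOH/2% SDS and read at 400 nm.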

Data set [8] deals with Plasmodium falciparum. Description: Antiplasmodial activity as parasite growth after 24 hrs against chloroquine-sensitive Plasmodium falciparum NF54 infected human B+ erythrocytes at <40 uM 24 hrs preinfection by [3H]hypoxanthine uptake. The data set is classed as functional, organism-based. In outline: (§2)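 Uninfected human B+ RBC at 5% hematocrit were preincubated 24 h in CRPMI with compound up to 40 μM; DMSO served as control. Cells were washed three times, then inoculated with trophozoite-rich parasitized RBC (4 to 5% parasitemia). After one intraerythrocytic cycle, [3H]hypoxanthine (0.7 μCi/well) was added for 24 h. Cells were filter-harvested and counted (cpm), n = 6.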

The subject of data set [9] is MCF7. Kind of data set: Cytotoxicity against human MCF7 cells assessed as cell viability at 10 to 1000 uM after 24 hrs by MTT assay. The data set is classed as cell-based. The following applies: mcf7, 24 h.
The target in data set [10] is Plasmodium yoelii. Kind of data set: Inhibition of hemozoin formation after 48 hrs in multi drug-resistant Plasmodium yoelii.
For data set [11], the system named is Plasmodium falciparum. Description: Induction of oxidative stress as lipid peroxide formation after 48 hrs in chloroquine-sensitive Plasmodium falciparum NF54. In kind it is functional, organism-based. The gist of the method:
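Ring-synchronized culture (4% parasitemia) was treated 48 h, and parasites were isolated and lysed in PBS. Lysate was heated with TCA–thiobarbituric acid in 1 N HCl at 100°C for 15 min, cooled and centrifuged. A535 of the supernatant was read against a tetraethoxypropane standard, expressed as nmol/mg lysate protein.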

For data set [12], the system named is Plasmodium yoelii. Description: Antiplasmodial activity as reduced parasitaemia at day 4 against multi drug-resistant Plasmodium yoelii infected BALB/c mice (Mus musculus) at 25 mg/kg intraperitoneal dose 6 hrs post infection and daily for 3 days by Giemsa stain. The data set is classed as functional. Also noted: scale not given: the % may be the effect or the level left. In outline:
as §1

For data set [13], the system named is Plasmodium falciparum. Description: Induction of oxidative stress as increased H2O2 formation after 48 hrs in chloroquine-sensitive Plasmodium falciparum NF54 by spectrofluorimetry. In kind it is functional, organism-based. In outline: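 Parasites at 4% parasitemia were treated 48 h, then loaded 30 min with 10 μM 2′,7′-dichlorofluorescein diacetate. They were isolated and lysed by mild sonication at 4°C. Dichlorofluorescein fluorescence was read at ex 502/em 523 nm and expressed as intensity/mg lysate protein.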

Another data set has as its target Heme. Description: Binding affinity to heme by optical difference spectroscopy. In outline: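 Heme in 100 mM acetate buffer pH 5.2 at 25 ± 1°C, 1-cm quartz cell, was titrated with successive additions of compound (5 to 40 μM). Soret and difference spectra were recorded after each addition. KD came from a double-reciprocal plot of 1/ΔA362 against 1/[ligand]; mean ± SEM.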

The target in data set [14] is T2, Histidine-rich protein PFHRP-II (Plasmodium falciparum, UniProt P05227).
T2 sequence (P05227 whole entry): T1 sequence (whole entry)
Description: Inhibition of hemozoin formation after 48 hrs in chloroquine-sensitive Plasmodium falciparum NF54. In kind it is functional. In outline: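 P. falciparum NF54 culture (5% parasitemia) was ring-synchronized with 5% d-sorbitol, then exposed to graded drug concentrations for 48 h. Parasites were freed with saponin, sonicated and washed with 2% SDS. The pellet was digested overnight at 37°C with proteinase K (2 μg/ml) in Tris/SDS/CaCl2 and treated with 6 M urea for 3 h. After further SDS washes, hemozoin was dissolved in 20 mM NaOH/2% SDS and read at 400 nm.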

In data set [15] the test system is Plasmodium yoelii. Description: Antiplasmodial activity as reduced parasitaemia at day 4 against multi drug-resistant Plasmodium yoelii infected BALB/c mice (Mus musculus) at 100 mg/kg intraperitoneal dose 6 hrs post infection and daily for 3 days by Giemsa stain. In kind it is functional. Also noted: scale not given: the % may be the effect or the level left. The gist of the method: as §1

Data set [16] has as its system Plasmodium falciparum. Description: Induction of oxidative stress as decreased glutathione after 48 hrs in chloroquine-sensitive Plasmodium falciparum NF54 by TCA assay. In kind it is functional, organism-based. In outline: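 Parasites at 4% parasitemia were treated 48 h, then isolated and sonicated in 20 mM ice-cold EDTA. The lysate was deproteinized with equal-volume 10% TCA, and the supernatant mixed with 0.8 M Tris-HCl pH 9 containing 20 mM DTNB. A412 was read against a GSH standard and expressed as % of control.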

The subject of data set [17] is Plasmodium falciparum. Description: Antiplasmodial activity as parasite invasion after 24 hrs against chloroquine-sensitive Plasmodium falciparum NF54 infected human B+ erythrocytes at <40 uM 24 hrs preinfection by [3H]hypoxanthine uptake. The data set is classed as functional, organism-based. In outline:
as §2

Data set [18] has as its system Plasmodium falciparum. Kind of data set: Antiplasmodial activity after 48 hrs against chloroquine-sensitive Plasmodium falciparum NF54 by [3H]hypoxanthine uptake in presence of PBN. In kind it is functional, organism-based. In outline: (§3)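 Cultures at 4% parasitemia received test compound at 40 μM for 48 h, plus the ·OH scavenger PBN (40 mM) or mannitol (10 mM). Growth was read as [3H]hypoxanthine incorporation, β-counting, n = 6, mean ± SEM.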

The subject of data set [19] is Plasmodium yoelii. Description: Antiplasmodial activity as reduced parasitaemia at day 4 against multi drug-resistant Plasmodium yoelii infected BALB/c mice (Mus musculus) at 10 mg/kg intraperitoneal dose 6 hrs post infection and daily for 3 days by Giemsa stain. The data set is classed as functional. Also noted: scale not given: the % may be the effect or the level left. In outline:
as §1

The subject of data set [20] is Plasmodium falciparum. Description: Antiplasmodial activity after 48 hrs against chloroquine-sensitive Plasmodium falciparum NF54 by [3H]hypoxanthine uptake in presence of mannitol. In kind it is functional, organism-based. The gist of the method: as §3
Data set [21] deals with Plasmodium yoelii. Kind of data set: Antiplasmodial activity as decreased mitochondrial transmembrane potential after 1 hrs against multi drug-resistant Plasmodium yoelii trophozoite infected Swiss mice (Mus musculus) erythrocytes at 10 uM by JC1 uptake. In kind it is functional, organism-based.

Active and inactive are the calls of the source. The rule behind the calls is not given here.

Take `COc1ccc(C(Sc2ccccc2C)c2cccnc2)cc1` (stereo not drawn): the Activity is 50% in the data set with Plasmodium yoelii [1]; “Dose-dependent effect” in the data set with Plasmodium falciparum [2]; “Dose-dependent effect” in data set [7]; “Non-toxic” with MCF7 [9]; “Dose-dependent effect” in the data set with Plasmodium falciparum [11]; 30% with Plasmodium yoelii [12]. Besides, the Activity result in the data set with Plasmodium falciparum [13] was “Dose-dependent effect”; in the data set with Plasmodium yoelii [15], 80%; with Plasmodium falciparum [16], “Dose-dependent effect”. Moreover, the half-maximal inhibitory concentration (IC50) with Plasmodium falciparum [3] worked out at 8 µM; in the data set with MCF7 [6], 1000 µM; on Plasmodium yoelii [10], 26 µM; in data set [14], 16 µM. For the same compound, the “Ratio IC50” value in [4] amounted to 125. Moreover, the outcome with Plasmodium falciparum [5] was Active. Besides, in the data set on Plasmodium falciparum [8], the outcome was inactive. Besides, at Heme, the Kd was found to be 26 µM.

`COc1ccc(C(Sc2ccc3ccccc3c2)c2cccnc2)cc1` (stereo not drawn): the Activity in the data set on Plasmodium yoelii [1] was 85%; with Plasmodium falciparum [2], “Dose-dependent effect”; in data set [7], “Dose-dependent effect”; in the data set with MCF7 [9], “Non-toxic”; in the data set with Plasmodium yoelii [19], 40%; in the data set on Plasmodium falciparum [11] it was “Dose-dependent effect”. For the same compound, the figures for the Activity with Plasmodium yoelii [12], with Plasmodium falciparum [13] and in the data set with Plasmodium falciparum [16] were 65%, “Dose-dependent effect” and “Dose-dependent effect”, respectively. Further, the half-maximal inhibitory concentration (IC50) in the data set on Plasmodium falciparum [3] was 4 µM; in the data set with MCF7 [6] it was 650 µM. Moreover, the result in the data set with Plasmodium falciparum [5] and in the data set with Plasmodium yoelii [21] was Active. The outcome in the data set with Plasmodium falciparum [17], in the data set with Plasmodium falciparum [8], in the data set with Plasmodium falciparum [18] and with Plasmodium falciparum [20] was inactive.

As for `COc1ccc(C(Sc2ccccc2)c2cccnc2)cc1` (stereo not drawn), the Activity is 60% in the data set with Plasmodium yoelii [1]; “Dose-dependent effect” with Plasmodium falciparum [2]; “Dose-dependent effect” in data set [7]; “Non-toxic” with MCF7 [9]; 20% with Plasmodium yoelii [19]; “Dose-dependent effect” in the data set on Plasmodium falciparum [11]. In addition, the Activity in the data set on Plasmodium yoelii [12] is 30%; in the data set with Plasmodium falciparum [13], “Dose-dependent effect”; in the data set on Plasmodium falciparum [16], “Dose-dependent effect”. The IC50 in the data set with Plasmodium falciparum [3] turned out to be 5 µM; in the data set on MCF7 [6], 1000 µM; on Plasmodium yoelii [10] it was 18 µM; in data set [14], 11 µM. Besides, the “Ratio IC50” value in data set [4] worked out at 200. The “%max” value in the data set on Plasmodium falciparum [5] is “Active”. Besides, the dissociation constant Kd on Heme came out at 20 µM.

As for `COc1ccc(C(Sc2ccc(Cl)cc2)c2cccnc2)cc1` (stereo not drawn), the figures for the IC50 (in the data set with Plasmodium falciparum [3]; against Plasmodium yoelii [10]; in data set [14]) were 12 µM, 40 µM and 40 µM, respectively.

`COc1ccc(C(Sc2ccc(C)cc2)c2ccccn2)cc1` (stereo not drawn) had a half-maximal inhibitory concentration (IC50) with Plasmodium falciparum [3] of 20 µM.

For the compound `CCCCCC[C@H]1C(=O)O[C@H](C)[C@H](NC(=O)c2cccc(NC=O)c2O)C(=O)O[C@@H](C)[C@@H]1OC(=O)CC(C)C`, in the data set with Plasmodium yoelii [21], the outcome was Active.

In the case of `COc1ccc(C(Sc2nc3ccccc3s2)c2cccnc2)cc1` (stereo not drawn), the concentration for half-maximal inhibition (IC50) in the data set with Plasmodium falciparum [3] worked out at 12 µM; on Plasmodium yoelii [10] it was 40 µM; in data set [14] it was 35 µM. This compound also showed a Kd on Heme of 14 µM.

In the case of `COc1ccc(C(Sc2ccc(C)cc2)c2cccnc2)cc1` (stereo not drawn), the results for the concentration for half-maximal inhibition (IC50) (with Plasmodium falciparum [3]; against Plasmodium yoelii [10]; in [14]) were 20 µM, 20 µM and 40 µM, respectively. Also, the Kd at Heme is 12 µM.

For orientation: IC50 means the concentration needed to halve the response being measured. Broadly, the Kd is the constant that tells how readily two partners part at equilibrium.

Values taken from ChEMBL document CHEMBL1153556, “Antiplasmodial activity of [(aryl)arylsulfanylmethyl]Pyridine” (Antimicrob Agents Chemother, 2008).
